Measurements: ChEMBL document CHEMBL1926577, “Novel 1,3,4-heterodiazole analogues: synthesis and in-vitro antitumor activity” (2012)

Key:
Format in all cases: functional
HT-29 = test: Growth inhibition of human HT-29 cells at 10 uM after 48 hrs by coulter counter method; settings: HT-29, 48 h, read-out: GI
How it was run: (§1)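 NCI 60-cell-line panel, single dose. Compound dissolved first in DMSO, then diluted in phosphate-buffered saline so that every final dilution held under 1% DMSO. Duplicate wells received cells at 6 × 10⁴ cells/ml. Controls held PBS/DMSO at the same dilution. Plates were incubated 48 h at 37 °C under 5% CO₂. Cells were then diluted 10-fold in saline and counted on a Coulter counter, with counts corrected for the dilution. Results are given as percent growth inhibition.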

UACC-257 = test: Growth inhibition of human UACC257 cells at 10 uM after 48 hrs by coulter counter method; settings: UACC-257, 48 h, read-out: GI; how it was run: as §1
OVCAR-8 = test: Growth inhibition of human OVCAR8 cells at 10 uM after 48 hrs by coulter counter method; settings: OVCAR-8, 48 h, read-out: GI; how it was run: as §1
SF-295 = test: Growth inhibition of human SF295 cells at 10 uM after 48 hrs by coulter counter method; settings: SF-295, 48 h, read-out: GI; how it was run: as §1
NCI-H522 = test: Growth inhibition of human NCI-H522 cells at 10 uM after 48 hrs by coulter counter method; settings: NCI-H522, 48 h, read-out: GI; how it was run: as §1
HCT-116 = test: Growth inhibition of human HCT116 cells at 10 uM after 48 hrs by coulter counter method; settings: HCT-116, 48 h, read-out: GI; how it was run: as §1
SK-MEL-2 = test: Growth inhibition of human SK-MEL-2 cells at 10 uM after 48 hrs by coulter counter method; settings: SK-MEL-2, 48 h, read-out: GI; how it was run: as §1
K562 = test: Growth inhibition of human K562 cells at 10 uM after 48 hrs by coulter counter method; settings: K562, 48 h, read-out: GI; how it was run: as §1
CAKI-1 = test: Growth inhibition of human Caki1 cells at 10 uM after 48 hrs by coulter counter method; settings: CAKI-1, 48 h, read-out: GI; how it was run: as §1
IGROV-1 = test: Growth inhibition of human IGROV1 cells at 10 uM after 48 hrs by coulter counter method; settings: IGROV-1, 48 h, read-out: GI; how it was run: as §1
NCI-H322M = test: Growth inhibition of human NCI-H322M cells at 10 uM after 48 hrs by coulter counter method; settings: read-out: GI; how it was run: as §1
HCT-15 = test: Growth inhibition of human HCT15 cells at 10 uM after 48 hrs by coulter counter method; settings: HCT-15, 48 h, read-out: GI; how it was run: as §1
Malme-3M = test: Growth inhibition of human MALME-3M cells at 10 uM after 48 hrs by coulter counter method; settings: read-out: GI; how it was run: as §1
SNB-75 = test: Growth inhibition of human SNB75 cells at 10 uM after 48 hrs by coulter counter method; settings: SNB-75, 48 h, read-out: GI; how it was run: as §1
NCI-H226 = test: Growth inhibition of human NCI-H226 cells at 10 uM after 48 hrs by coulter counter method; settings: NCI-H226, 48 h, read-out: GI; how it was run: as §1
M14 = test: Growth inhibition of human M14 cells at 10 uM after 48 hrs by coulter counter method; settings: M14, 48 h, read-out: GI; how it was run: as §1
A498 = test: Growth inhibition of human A498 cells at 10 uM after 48 hrs by coulter counter method; settings: A498, 48 h, read-out: GI; how it was run: as §1
SK-MEL-28 = test: Growth inhibition of human SK-MEL-28 cells at 10 uM after 48 hrs by coulter counter method; settings: SK-MEL-28, 48 h, read-out: GI; how it was run: as §1
KM12 = test: Growth inhibition of human KM12 cells at 10 uM after 48 hrs by coulter counter method; settings: KM12, 48 h, read-out: GI; how it was run: as §1
EKVX = test: Growth inhibition of human EKVX cells at 10 uM after 48 hrs by coulter counter method; settings: read-out: GI; how it was run: as §1
SN12C = test: Growth inhibition of human SN12C cells at 10 uM after 48 hrs by coulter counter method; settings: read-out: GI; how it was run: as §1
SR = test: Growth inhibition of human SR cells at 10 uM after 48 hrs by coulter counter method; settings: read-out: GI; how it was run: as §1
BT-549 = test: Growth inhibition of human BT549 cells at 10 uM after 48 hrs by coulter counter method; settings: BT-549, 48 h, read-out: GI; how it was run: as §1
UACC-62 = test: Growth inhibition of human UACC62 cells at 10 uM after 48 hrs by coulter counter method; settings: UACC-62, 48 h, read-out: GI; how it was run: as §1
SF-268 = test: Growth inhibition of human SF268 cells at 10 uM after 48 hrs by coulter counter method; settings: SF-268, 48 h, read-out: GI; how it was run: as §1
UO-31 = test: Growth inhibition of human UO31 cells at 10 uM after 48 hrs by coulter counter method; settings: UO-31, 48 h, read-out: GI; how it was run: as §1
786-0 = test: Growth inhibition of human 786-0 cells at 10 uM after 48 hrs by coulter counter method; settings: 786-0, 48 h, read-out: GI; how it was run: as §1
MCF7 = test: Growth inhibition of human MCF7 cells at 10 uM after 48 hrs by coulter counter method; settings: MCF7, 48 h, read-out: GI; how it was run: as §1
A549 = test: Growth inhibition of human A549 cells at 10 uM after 48 hrs by coulter counter method; settings: A549, 48 h, read-out: GI; how it was run: as §1
HL-60(TB) = test: Growth inhibition of human HL-60(TB) cells at 10 uM after 48 hrs by coulter counter method; settings: HL-60, 48 h, read-out: GI
How it was run: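 Single-dose screen on the NCI 60-line panel (leukemia subpanel). Compound is dissolved in DMSO and diluted in PBS, with final DMSO below 1%. Duplicate wells hold 6 × 10⁴ cells/ml at 37 °C, 5% CO₂, for 48 h. Cells are counted by Coulter counter after 10-fold saline dilution. Read-out is percent growth versus PBS/DMSO controls, expressed as % growth inhibition.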

T47D = test: Growth inhibition of human T47D cells at 10 uM after 48 hrs by coulter counter method; settings: read-out: GI; how it was run: as §1
U-251 = test: Growth inhibition of human U251 cells at 10 uM after 48 hrs by coulter counter method; settings: U-251, 48 h, read-out: GI; how it was run: as §1
SNB-19 = test: Growth inhibition of human SNB19 cells at 10 uM after 48 hrs by coulter counter method; settings: SNB-19, 48 h, read-out: GI; how it was run: as §1
SK-MEL-5 = test: Growth inhibition of human SK-MEL-5 cells at 10 uM after 48 hrs by coulter counter method; settings: SK-MEL-5, 48 h, read-out: GI; how it was run: as §1
MOLT-4 = test: Growth inhibition of human MOLT4 cells at 10 uM after 48 hrs by coulter counter method; settings: MOLT-4, 48 h, read-out: GI; how it was run: as §1
MDA-MB-435 = test: Growth inhibition of human MDA-MB-435 cells at 10 uM after 48 hrs by coulter counter method; settings: MDA-MB-435, 48 h, read-out: GI; how it was run: as §1
TK-10 = test: Growth inhibition of human TK10 cells at 10 uM after 48 hrs by coulter counter method; settings: TK-10, 48 h, read-out: GI; how it was run: as §1
MDA-MB-468 = test: Growth inhibition of human MDA-MB-468 cells at 10 uM after 48 hrs by coulter counter method; settings: MDA-MB-468, 48 h, read-out: GI; how it was run: as §1
LOX IMVI = test: Growth inhibition of human LOXIMVI cells at 10 uM after 48 hrs by coulter counter method; settings: read-out: GI; how it was run: as §1
CCRF-CEM = test: Growth inhibition of human CCRF-CEM cells at 10 uM after 48 hrs by coulter counter method; settings: read-out: GI; how it was run: as §1
NCI-H23 = test: Growth inhibition of human NCI-H23 cells at 10 uM after 48 hrs by coulter counter method; settings: NCI-H23, 48 h, read-out: GI; how it was run: as §1
ACHN = test: Growth inhibition of human ACHN cells at 10 uM after 48 hrs by coulter counter method; settings: read-out: GI; how it was run: as §1
NCI/ADR-RES = test: Growth inhibition of human NCI/ADR-RES cells at 10 uM after 48 hrs by coulter counter method; settings: read-out: GI; how it was run: as §1
PC-3 = test: Growth inhibition of human PC3 cells at 10 uM after 48 hrs by coulter counter method; settings: PC-3, 48 h, read-out: GI; how it was run: as §1

Compound: O=C1N=C2OC(c3ccc(Cl)cc3)=NN2C1=O
- inhibition of growth at 10 µM (HT-29): < 10%
- inhibition of growth at 10 µM (UACC-257): < 10%
- inhibition of growth at 10 µM (OVCAR-8): < 10%
- inhibition of growth at 10 µM (SF-295): < 10%
- inhibition of growth at 10 µM (NCI-H522): < 10%
- inhibition of growth at 10 µM (HCT-116): < 10%
- inhibition of growth at 10 µM (SK-MEL-2): < 10%
- inhibition of growth at 10 µM (K562): 13.6%
- inhibition of growth at 10 µM (CAKI-1): < 10%
- inhibition of growth at 10 µM (IGROV-1): < 10%
- inhibition of growth at 10 µM (NCI-H322M): < 10%
- inhibition of growth at 10 µM (HCT-15): < 10%
- inhibition of growth at 10 µM (Malme-3M): < 10%
- inhibition of growth at 10 µM (SNB-75): < 10%
- inhibition of growth at 10 µM (NCI-H226): < 10%
- inhibition of growth at 10 µM (M14): < 10%
- inhibition of growth at 10 µM (A498): < 10%
- inhibition of growth at 10 µM (SK-MEL-28): < 10%
- inhibition of growth at 10 µM (KM12): < 10%
- inhibition of growth at 10 µM (EKVX): < 10%
- inhibition of growth at 10 µM (SN12C): < 10%
- inhibition of growth at 10 µM (SR): 12.1%
- inhibition of growth at 10 µM (BT-549): < 10%
- inhibition of growth at 10 µM (UACC-62): < 10%
- inhibition of growth at 10 µM (SF-268): < 10%
- inhibition of growth at 10 µM (UO-31): 11.7%
- inhibition of growth at 10 µM (786-0): < 10%
- inhibition of growth at 10 µM (MCF7): < 10%
- inhibition of growth at 10 µM (A549): < 10%
- inhibition of growth at 10 µM (HL-60(TB)): 15%
- inhibition of growth at 10 µM (T47D): < 10%
- inhibition of growth at 10 µM (U-251): < 10%
- inhibition of growth at 10 µM (SNB-19): < 10%
- inhibition of growth at 10 µM (SK-MEL-5): < 10%
- inhibition of growth at 10 µM (MOLT-4): < 10%
- inhibition of growth at 10 µM (MDA-MB-435): < 10%
- inhibition of growth at 10 µM (TK-10): < 10%
- inhibition of growth at 10 µM (MDA-MB-468): < 10%
- inhibition of growth at 10 µM (LOX IMVI): < 10%
- inhibition of growth at 10 µM (CCRF-CEM): < 10%
- inhibition of growth at 10 µM (NCI-H23): < 10%
- inhibition of growth at 10 µM (ACHN): < 10%
- inhibition of growth at 10 µM (NCI/ADR-RES): < 10%
- inhibition of growth at 10 µM (PC-3): < 10%
